Bioassay records as filed in PubChem BioAssay.
TRPC6 inhibitor: blocks the mouse TRPC6 cation channel; AID 2553; 310,000 compounds, 1.1% hits; HEK293-TRPC6, membrane potential dye, ACh-evoked depolarization; active compounds read low; B-score at 10 µM; Q61143;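 active = B-score under library mean minus 3 SD, initial fluorescence not abnormally high, positive integrated signal ratio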;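 also: B-score derived from integrated fluorescence ratio over the kinetic read; more negative B-score means stronger inhibition of depolarization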
Target sequence (Q61143 whole entry, looked up): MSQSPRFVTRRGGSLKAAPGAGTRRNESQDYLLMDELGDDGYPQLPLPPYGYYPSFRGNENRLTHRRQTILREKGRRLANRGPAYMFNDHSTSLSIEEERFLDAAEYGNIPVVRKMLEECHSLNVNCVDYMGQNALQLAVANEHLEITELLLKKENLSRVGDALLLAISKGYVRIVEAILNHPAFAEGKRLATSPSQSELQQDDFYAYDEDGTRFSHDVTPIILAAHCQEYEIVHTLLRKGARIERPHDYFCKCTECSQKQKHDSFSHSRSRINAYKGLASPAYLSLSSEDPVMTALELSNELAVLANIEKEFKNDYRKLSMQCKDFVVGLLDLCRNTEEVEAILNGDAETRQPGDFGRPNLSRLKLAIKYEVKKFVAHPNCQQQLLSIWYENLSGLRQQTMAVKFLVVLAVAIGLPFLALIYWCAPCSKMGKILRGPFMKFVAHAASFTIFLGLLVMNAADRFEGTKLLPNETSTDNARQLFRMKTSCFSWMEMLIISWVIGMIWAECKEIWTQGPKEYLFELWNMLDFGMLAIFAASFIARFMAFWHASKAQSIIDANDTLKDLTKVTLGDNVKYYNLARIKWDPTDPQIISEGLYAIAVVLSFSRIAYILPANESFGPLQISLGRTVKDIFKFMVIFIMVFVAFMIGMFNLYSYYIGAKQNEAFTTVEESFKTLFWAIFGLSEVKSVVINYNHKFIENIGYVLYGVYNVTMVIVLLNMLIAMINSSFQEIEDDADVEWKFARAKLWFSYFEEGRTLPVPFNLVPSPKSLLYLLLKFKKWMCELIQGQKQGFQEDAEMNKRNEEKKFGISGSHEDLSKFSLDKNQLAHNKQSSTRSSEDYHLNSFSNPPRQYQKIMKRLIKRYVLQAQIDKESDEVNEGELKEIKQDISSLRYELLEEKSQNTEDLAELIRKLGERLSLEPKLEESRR
TRPC4 inh: TRPC4 (mouse) channel inhibition; Q9QUQ5; HEK293 TRPC4beta/mu-opioid, DAMGO-evoked Fluo4 calcium flux; active compounds read low; B-score at 10 µM; 300,000 compounds, 0.39% hits; AID 2247;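 active = B-score over 3 SD under the library average, no early fluorescence shift, positive overall ratio signal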
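material = TRPC4beta/mu-opioid receptor HEK293 cell line | probe or stimulus = sequential submaximal and maximal DAMGO stimulation | compound dosing = one concentration per compound | measured by = Fluo4 Ca2+ flux fluorescence | evaluation = integrated fluorescence ratio relative to baseline, converted to per-well B score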
TRPC4 act: opens the mouse TRPC4 cation channel; Q9QUQ5; HEK293 TRPC4beta/mu-opioid, Fluo4 calcium fluorescence; active compounds read high; B-score at 10 µM; 310,000 compounds, 0.49% hits;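 active = B-score above 5 SD of library B-scores, and initial fluorescence ratio not above library mean plus 5 SD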;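 also: positive B-score marks a calcium rise read as TRPC4 activation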
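Assay system: HEK293 stable line with TRPC4beta plus mu-opioid receptor; schedule: 45 min room-temperature Fluo4 loading, 110 s read; technique: kinetic Fluo4 calcium fluorescence; evaluation: integrated baseline-normalised fluorescence ratio, converted to per-well B score; controls: buffer (low) and maximal DAMGO (high)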
TRPC4 potent: allosterically enhances the mouse TRPC4 cation channel. 310,000 compounds, 0.42% hits. Q9QUQ5. HEK293 TRPC4beta/mu-opioid, DAMGO EC20, Fluo-4 Ca2+ flux; active compounds read high. B-score at 10 µM;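 active = B-score of calcium response area above 5 SD of library B-scores, with initial fluorescence ratio within 5 SD of library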;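 also: B-score of integrated fluorescence ratio over time as area under calcium response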
TRPC6 activator: mouse TRPC6 channel activation | 310,000 compounds, 0.13% hits | AID 2550 | HEK293-TRPC6 membrane potential dye fluorescence; active compounds read high | Q61143 | B-score at 10 µM;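 active = B-score of the integrated fluorescence ratio above library mean plus 3 SD, and starting fluorescence ratio within library mean plus 5 SD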;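 also: higher score means more depolarization so channel activation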
* = called active by the depositor; i = inactive. Compounds with a hit are over-represented: about 2.3% of the library has one in this group of screens.

SMILES	TRPC6 inhibitor	TRPC4 inh	TRPC4 act	TRPC4 potent	TRPC6 activator
Cc1cc(N2CCCCC2)nc(NCc2ccccc2)n1	i	i	47*	12*	i
O=C(CN1CCCN(S(=O)(=O)c2ccc(F)cc2)CC1)Nc1ccccc1Br	i	-6*	i	i	i
CC(C)C1=Nc2cccc3cccc(c23)N1	i	-6*	i	i	i
COc1ccccc1C(=O)NNC(=S)NC(=O)c1cccs1	i	i	137*	i	i
COc1cc(/C=C2/C(=O)N(c3ccc(C(=O)O)cc3)N=C2C)cc(OC)c1O	i	i	i	i	i
Cc1cccc[n+]1CC(=O)Nc1ccc([N+](=O)[O-])cc1Cl	i	i	i	i	i
Cc1ccc(C)c(NC(=S)NCC(c2ccccc2)N(C)C)c1 (stereo not drawn)	i	i	180*	i	i
O=C(O)c1cccc(-n2cc(-c3cccc(C(F)(F)F)c3)cn2)c1	i	i	i	i	i
COc1ccc([C@@H]2[C@@H](C(=O)C(C)(C)C)N3N=Cc4ccccc4[C@@H]3C23C(=O)OC(C)(C)OC3=O)cc1OC	i	i	i	i	i
c1ccc(CN2CCN(Cc3c[nH]c4ccccc34)CC2)cc1	i	-6*	i	i	i
Cc1ccc2nc(Cl)c(C#N)cc2c1	i	i	i	i	i
CCn1c2ccccc2c2cc(CNCc3ccc(OC)cc3OC)ccc21	i	i	66*	i	i
COc1ccc(CCn2c(=S)[nH]c3cc(C(=O)N4CCOCC4)ccc3c2=O)cc1OC	i	i	i	20*	i
OCC1(CCCc2ccccc2)CCN(Cc2cnc(N3CCOCC3)s2)CC1	i	i	46*	i	i
O=C(NCC(c1cccs1)N1CCOCC1)C1CCN(S(=O)(=O)c2ccccc2C(F)(F)F)CC1 (stereo not drawn)	i	i	i	i	i
CN(C)CCN(C(=O)c1ccc(S(=O)(=O)N(C)c2ccccc2)cc1)c1nc2cc3c(cc2s1)OCO3	i	i	i	i	i
CS(=O)(=O)N1CCN(c2ccccc2NC(=O)CSc2ccc(Cl)cc2)CC1	i	i	i	10*	i
COc1ccc(CCNc2nc(C)nc3c2oc2ccccc23)cc1OC	i	i	i	i	i
CCCCC(C(=O)NC(=O)NCc1ccccc1)N1C(=O)c2ccccc2C1=O (stereo not drawn)	i	-6*	i	i	i
Cc1ccc(C2=NS(=O)(=O)N(C)C(C(=O)N3CCOCC3)=C2)cc1	i	i	i	i	i
COc1cc(/C=C2/S/C(=N/S(=O)(=O)c3ccccc3)NC2=O)c([N+](=O)[O-])cc1OC	i	i	i	i	i
CCOC(=O)N1CCN(C(=O)C2CCN(S(=O)(=O)c3ccc(OC)cc3)CC2)CC1	i	i	i	i	i
O=C(c1ccc(Cl)cc1Cl)N1CCC(C(=O)N2CCOCC2)CC1	i	i	i	i	i
CCOC(=O)C1(CCOc2ccccc2)CCN(Cc2cccn2-c2ncccn2)CC1	i	-9*	i	i	i
COC(C[C@H](O)CC(=O)[C@H](C)OCc1ccccc1)OC	i	i	i	i	i
SMILES	TRPC6 inhibitor	TRPC4 inh	TRPC4 act	TRPC4 potent	TRPC6 activator
CC(=O)Nc1ccc(NC(=O)CSc2nnc(C)c(=O)n2N)cc1	i	i	i	i	i
CN1CCN(c2ccc(NC(=O)c3ccc(-c4ccc(Br)cc4)o3)cc2)CC1	i	-7*	48*	i	i
O=C(Nc1ccncc1)Nc1ccc(Cl)cc1	i	i	i	i	i
Cc1onc(-c2ccccc2Cl)c1C(=O)N1CCN(C/C=C/c2ccccc2)CC1	i	i	101*	i	i
COc1ccc(Cl)cc1NC(=O)NCC1CCN(Cc2cc(C)ccc2C)CC1	i	i	i	i	i
c1ccc(-c2cc3nccc(-c4ccccn4)n3n2)cc1	i	i	i	i	i
N#CCn1c(CCl)nc2ccccc2c1=O	i	i	i	i	i
O=C(Nc1ccc(Cl)c([N+](=O)[O-])c1)C(Sc1ccccc1)c1ccccc1 (stereo not drawn)	i	i	i	i	i
CCCCNC(=O)CCC(=O)Nc1ccc2nc(N3CCOCC3)cc(C)c2c1	i	i	i	i	i
O=c1c2ccccc2oc2ccc(NCCCn3ccnc3)cc12	i	i	i	i	i
O=C(C[n+]1cc(-c2ccc(Cl)c(Cl)c2)n2c1CCC2)N1c2ccccc2Sc2ccccc21	i	-6*	i	i	i
COC(=O)c1ccccc1NC(=O)CN1CCN(C23CC4CC(CC(C4)C2)C3)CC1	i	i	i	i	20*
O=C(C1CCCN(Cc2ccccc2F)C1)N1CCc2ccccc2C1 (stereo not drawn)	i	i	110*	i	i
CCOC(=O)C1CCN(c2ncnc3c(C)csc23)CC1	i	i	i	i	i
O=C(CC1S/C(=N\S(=O)(=O)c2ccccc2)N(c2ccccc2)C1=O)Nc1ccc(F)cc1 (stereo not drawn)	i	i	i	10*	i
Cc1ccccc1NC(=O)C(C)OC(=O)c1ccccc1C(=O)N(C)c1ccccc1 (stereo not drawn)	i	i	i	i	i
CC(=O)Nc1ccc(S(=O)(=O)N(C)CC(=O)OC(C)C(=O)N(C)C2CCCCC2)cc1 (stereo not drawn)	i	i	i	i	i
COc1cc(OC)c(C2N(C)c3ccccc3N2C)cc1OC	i	-6*	i	i	i
CC(C)c1nc(SCC(=O)Nc2cccc(C(F)(F)F)c2)c2c(=O)n(C)c(=O)n(C)c2n1	i	i	i	12*	i
OC(CNCCc1ccc(C(F)(F)F)cc1)COc1cccc2ccccc12 (stereo not drawn)	i	i	60*	i	i
COc1ccc(-c2csc(NC(=O)Cc3cccc4ccccc34)c2C(=O)O)cc1	i	-7*	i	i	i
Cc1nc(C)c(C(=O)N/N=C/c2cc(Br)ccc2O)s1	i	i	i	i	i
CCOC(=O)C1(CCCc2ccccc2)CCN(Cc2cnc(C)s2)CC1	i	i	74*	i	i
Cc1ccc(C(C)C)c(OCCCCN2CCNCC2)c1	i	i	i	18*	i
CSc1ccccc1C(=O)N1CCC(n2nccc2NC(=O)C(C)(C)C)CC1	i	i	i	i	i
Cc1nc2sccn2c(=O)c1S(=O)(=O)Nc1ccc(N2CCN(S(C)(=O)=O)CC2)cc1	i	i	i	i	i
